Source: PubChem BioAssay (Johns Hopkins Ion Channel Center)
TRPC6 act: activators of mouse TRPC6 channel. Q61143. AID 2550. B-score at 10 µM. HEK293-TRPC6 membrane potential dye fluorescence; hits give high values. 310,000 tested, 0.13% active;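 active = B-score of the integrated fluorescence ratio above library mean plus 3 SD, and starting fluorescence ratio within library mean plus 5 SD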;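 note: higher score means more depolarization so channel activation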
TRPC4 act: opens the mouse TRPC4 cation channel. HEK293 TRPC4beta/mu-opioid, Fluo4 calcium fluorescence; hits give high values. B-score at 10 µM. 310,000 tested, 0.49% active. AID 2237;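 active = B-score above 5 SD of library B-scores, and initial fluorescence ratio not above library mean plus 5 SD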;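 note: positive B-score marks a calcium rise read as TRPC4 activation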
Target sequence (Q9QUQ5 whole entry, looked up): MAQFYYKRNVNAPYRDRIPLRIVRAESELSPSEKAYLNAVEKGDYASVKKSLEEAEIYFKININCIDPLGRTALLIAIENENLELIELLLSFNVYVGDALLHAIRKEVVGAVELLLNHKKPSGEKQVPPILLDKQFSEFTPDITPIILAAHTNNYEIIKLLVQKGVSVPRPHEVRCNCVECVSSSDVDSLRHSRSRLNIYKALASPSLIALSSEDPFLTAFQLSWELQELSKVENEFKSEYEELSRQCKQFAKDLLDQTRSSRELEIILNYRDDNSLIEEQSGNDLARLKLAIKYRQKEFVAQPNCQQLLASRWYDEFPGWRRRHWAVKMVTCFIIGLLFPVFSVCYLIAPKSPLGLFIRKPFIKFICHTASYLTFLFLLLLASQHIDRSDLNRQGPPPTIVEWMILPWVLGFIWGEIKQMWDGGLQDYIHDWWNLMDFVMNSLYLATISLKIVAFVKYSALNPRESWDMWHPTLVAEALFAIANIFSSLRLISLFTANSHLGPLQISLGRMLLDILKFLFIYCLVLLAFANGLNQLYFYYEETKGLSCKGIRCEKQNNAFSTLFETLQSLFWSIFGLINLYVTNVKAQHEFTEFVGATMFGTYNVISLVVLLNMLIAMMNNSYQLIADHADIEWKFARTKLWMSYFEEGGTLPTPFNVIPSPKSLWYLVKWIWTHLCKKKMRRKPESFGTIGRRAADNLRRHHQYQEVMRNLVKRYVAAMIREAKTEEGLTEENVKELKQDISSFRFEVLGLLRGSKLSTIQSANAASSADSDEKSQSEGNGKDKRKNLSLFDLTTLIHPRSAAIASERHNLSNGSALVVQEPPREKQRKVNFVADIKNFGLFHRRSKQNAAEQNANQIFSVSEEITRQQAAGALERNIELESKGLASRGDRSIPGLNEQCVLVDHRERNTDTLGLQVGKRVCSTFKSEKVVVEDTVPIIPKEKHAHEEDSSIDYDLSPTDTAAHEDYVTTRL
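Assay system – TRPC4beta and mu-opioid receptor HEK293 stable cells · Measured by – Fluo4 fluorescence, kinetic · Schedule – dye loading 45 min room temperature, 110 s kinetic read · Read-out – B-scored integrated calcium fluorescence ratio · Controls – buffer and maximal DAMGO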
TRPC4 PAM: allosterically enhances the mouse TRPC4 cation channel. HEK293 TRPC4beta/mu-opioid, DAMGO EC20, Fluo-4 Ca2+ flux; hits give high values. B-score at 10 µM. 310,000 tested, 0.42% active. AID 2227;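 active = B-score of calcium response area above 5 SD of library B-scores, with initial fluorescence ratio within 5 SD of library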;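 note: B-score of integrated fluorescence ratio over time as area under calcium response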
TRPC4 inh: inhibitors of mouse TRPC4 channel. Q9QUQ5. HEK293 TRPC4beta/mu-opioid, DAMGO-evoked Fluo4 calcium flux; hits give low values. B-score at 10 µM. 300,000 tested, 0.39% active. AID 2247;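 active = B-score over 3 SD under the library average, no early fluorescence shift, positive overall ratio signal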
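Assay system – HEK293 line stably carrying TRPC4beta and mu-opioid receptor · Doses – single dose · Detection – Fluo4 calcium-dye fluorescence, kinetic read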
TRPC6 inhibitor: mouse TRPC6 channel inhibition; B-score at 10 µM; Q61143; HEK293-TRPC6, membrane potential dye, ACh-evoked depolarization; hits give low values; 310,000 tested, 1.1% active;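 active = B-score under library mean minus 3 SD, initial fluorescence not abnormally high, positive integrated signal ratio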;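 note: B-score derived from integrated fluorescence ratio over the kinetic read; more negative B-score means stronger inhibition of depolarization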
TRPC4 sel inh 2: second check of whether TRPC6 inhibitors also affect mouse TRPC4; inhibition, % at 10 µM; HEK293 TRPC4/MOR, membrane potential dye fluorescence; channel activated by saturating DAMGO dose; 920 tested, 42% active; shares compounds with TRPC6 inhibitor;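 active = compounds whose fluorescence signal differed from control wells by over 3 SD, either direction, in both duplicate plates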
TRPC4 spec: mouse TRPC4 off-target activity of TRPC6 inhibitors | shares compounds with TRPC6 inhibitor | HEK293 TRPC4/mu-opioid, membrane potential fluorescence | activity change, negative = inhibition, % at 10 µM | 920 tested, 61% active | AID 2777;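 active = rise or fall in signal beyond 3 SD of buffer-only wells in both replicate plates, either sign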;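 note: integrated kinetic ratio of fluorescence range over baseline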
HEK293 MPD ctr 2-1: parental HEK293 nonspecific activity of TRPC6 inhibitors, second screen; shares compounds with TRPC6 inhibitor; parental HEK293 membrane potential dye fluorescence; maximal acetylcholine challenge after compound addition; signal change vs control, % at 10 µM; 920 tested, 31% active;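 active = membrane potential signal moving either way by over 3 SD of the maximum-effect control, in both duplicate plates, meaning non-specific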
HEK293 MPD ctr-1: checks TRPC6 inhibitor effects in parental HEK293 cells; shares compounds with TRPC6 inhibitor; parental HEK293 membrane potential dye fluorescence; membrane potential signal change, % at 10 µM; 920 tested, 60% active; AID 2780;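 active = membrane potential signal shifting up or down by more than 3 SD of buffer-only wells, on both duplicate plates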
HEK293 MPD ctr-2: parental HEK293 nonspecific activity of TRPC6 modulators. membrane potential dye fluorescence. AID 488924. shares compounds with TRPC6 inhibitor. 2,400 tested, 51% active. membrane potential signal change, % at 10 µM;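 active = membrane potential signal moves up or down beyond 5 SD from buffer-only wells, on both duplicate plates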
HEK293 MPD ctr 2-2: parental HEK293 nonspecific activity of TRPC6 modulators, second screen. shares compounds with TRPC6 inhibitor. membrane potential dye fluorescence; after compound, maximal acetylcholine stimulation. inhibition, % at 10 µM. 2,400 tested, 14% active. AID 488926;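 active = membrane potential signal drops by more than 5 SD from the mean control signal, in both duplicate plates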;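 note: plate controls were acetylcholine ECmax control wells for no effect and buffer only wells for full effect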
TRPC4 ctr mod: tests whether TRPC6 modulators also affect mouse TRPC4; 2,400 tested, 69% active; percent change from control (negative = decrease, positive = increase), % at 10 µM; AID 488927; HEK293 TRPC4/mu-opioid, membrane potential fluorescence; shares compounds with TRPC6 inhibitor;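 active = membrane potential signal moved up or down beyond 5 SD of buffer control wells, in both duplicate plates, actives on both sides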;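 note: plate controls were assay buffer wells for no effect and DAMGO maximal-effect wells for full effect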
TRPC4/MOR inh 2: mouse TRPC4 off-target activity of TRPC6 modulators, second screen; shares compounds with TRPC6 inhibitor; HEK293 TRPC4/mu-opioid, membrane potential dye fluorescence; stimulated with maximal-effect DAMGO; inhibition, % at 10 µM; 2,400 tested, 55% active;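 active = drop in membrane potential signal beyond 5 SD of the control wells in both duplicate plates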;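 note: TRPC4 counter screen for TRPC6 hits run under conditions tuned for TRPC6 not TRPC4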
TRPC6 block conf: confirmation of mouse TRPC6 inhibitors; 3,300 tested, 43% active; AID 488960; HEK293-TRPC6, membrane potential dye, ACh-evoked depolarization; inhibition, % at 10 µM; shares compounds with TRPC6 inhibitor;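 active = fluorescence ratio falls more than 5 SD below the full-stimulation control mean, in both duplicate runs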;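 note: integrated fluorescence ratio of peak minus minimum over baseline after agonist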
TRPC6 act conf: mouse TRPC6 activator confirmation | shares compounds with TRPC6 inhibitor | HEK293-TRPC6 membrane potential dye fluorescence, FDSS | activation, % at 10 µM | 2,800 tested, 11% active | AID 488961;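 active = ratio signal rise beyond 5 SD above unstimulated control wells' mean, seen in both duplicate runs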;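 note: plate controls were buffer EC0 wells for no effect and acetylcholine ECmax response for full effect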
The depositor's hits bear a star; i = inactive; / = no result shown. Rows were chosen to be rich in hits. Some 2.3% of all compounds tested hit in one or more screens of this group.

SMILES | TRPC6 act | TRPC4 act | TRPC4 PAM | TRPC4 inh | TRPC6 inhibitor | HEK293 MPD ctr-2 | HEK293 MPD ctr 2-2 | TRPC4 ctr mod | TRPC4/MOR inh 2 | TRPC6 block conf | TRPC6 act conf | others
COc1ccc(-n2cnnc2SCC(=O)NC2CCCc3ccccc32)cc1 (stereo unspecified) | i | i | i | i | i | / | / | / | / | / | /
Cc1ccc(NC(=O)CSc2nnc(C3CC3)n2CC2CCCO2)cc1C (stereo unspecified) | i | i | i | i | i | / | / | / | / | / | /
CCn1nc(NS(=O)(=O)c2ccccc2[N+](=O)[O-])c2cc3ccc(C)cc3nc21 | i | i | i | i | i | / | / | / | / | / | /
Cc1cc(NC(=O)c2ccc3c(c2)C(=O)N(C)C3=O)no1 | i | i | i | i | -6.08* | -99.0%* | i | -19.0%* | i | i | i
O=C(c1ccc(S(=O)(=O)N2CCCC2)cc1)N1CCN(S(=O)(=O)c2cccc(F)c2)CC1 | i | i | i | i | i | / | / | / | / | / | /
Cc1ccc(NC2=C(N3CCOCC3)C(=O)c3ccccc3C2=O)cc1 | i | i | i | i | -5.48* | i | i | -31.0%* | 78.0%* | i | i
CC1(C)CC2CC(C)(CN2/C=N/c2sc3c(c2C#N)CC(C)(C)NC3(C)C)C1 (stereo unspecified) | i | i | i | i | i | / | / | / | / | / | /
CCOC(=O)c1c(CSc2cccs2)n(C)c2cc(Br)c(O)c(CN(C)C)c12 | i | i | i | i | -6.38* | i | i | i | 71.5%* | 54.5%* | i
CCn1cc(C(=O)O)c(=O)c2cc(F)c(N3CCN(C)CC3)cc21 | i | i | i | i | i | / | / | / | / | / | /
C/C(=N\NC(=O)c1ccccc1O)C1C(=O)c2ccccc2C1=O | i | i | i | i | -5.47* | i | i | -16.5%* | i | i | i
CN1CCN(c2ccc(Cl)cc2NC(=O)c2ccc(=O)n(C)n2)CC1 | i | i | i | i | -9.02* | -340.0%* | 67.5%* | -59.0%* | 54.0%* | 52.0%* | i
O=C(Nc1ccc(C2=NCCN2)cc1)c1ccc(C(=O)Nc2ccc(C3=NCCN3)cc2)c(Cl)c1 | 15.8* | i | i | i | i | 307.0%* | i | 54.0%* | i | i | 154.5%*
COCCNC(=O)[C@@H]1CCCN1C(=O)C1CCN(S(=O)(=O)c2ccc(C)cc2)CC1 | i | i | i | i | i | / | / | / | / | / | /
C/C(=N\NC(=O)c1ccc(Cn2cc(Br)cn2)o1)c1ccc(NC(=O)c2ccoc2C)cc1 | i | i | i | i | i | / | / | / | / | / | /
COc1ccc(-n2c(-c3ccc(Br)cc3)c[n+]3c2CCC3)cc1 | i | i | i | i | -7.17* | / | / | / | / | 60.5%* | i | TRPC4 sel inh 2=76.5%*;TRPC4 spec=i;HEK293 MPD ctr 2-1=-75.0%*;HEK293 MPD ctr-1=-192.0%*
O=c1c2c3c(sc2nc(N2CCNCC2)n1-c1cccc(Cl)c1)CCCCC3 | i | i | i | i | -7.18* | / | / | / | / | 59.6%* | i | TRPC4 sel inh 2=60.5%*;TRPC4 spec=i;HEK293 MPD ctr 2-1=i;HEK293 MPD ctr-1=i
CCN1CCN(c2ccc([N+](=O)[O-])c(Sc3nc4ccccc4[nH]3)c2)CC1 | i | i | i | i | -5.37* | i | i | -12.0%* | 61.0%* | 45.5%* | i
COc1ccc(S(=O)(=O)N2CCCCCC2)cc1NC(=O)c1ccccc1 | i | i | i | i | i | / | / | / | / | / | /
COc1c(Br)cc([N+](=O)[O-])c(OC)c1C(=O)NC(=O)Nc1nc(C)cc(C)n1 | i | i | i | i | i | / | / | / | / | / | /
COc1ccccc1C1=NOC(Cn2c(NCCCO)nc3c2c(=O)n(C)c(=O)n3C)C1 (stereo unspecified) | i | i | i | i | i | / | / | / | / | / | /
Cc1ccc(OCC(O)CN2CCC(Cc3ccccc3)CC2)c(C)c1 (stereo unspecified) | i | i | i | i | -5.33* | 448.5%* | i | 93.5%* | 81.0%* | 46.5%* | /
COc1cccc(CNc2nc3ccccc3n2C)c1O | i | i | i | i | -5.7* | i | i | i | 43.0%* | i | i
COC(=O)c1ccc(CSc2nc3ccccc3c(=O)n2C)o1 | i | i | i | i | i | / | / | / | / | / | /
Cc1cccn2c(=O)c3cc(C#N)c(=N)n(CCN4CCOCC4)c3nc12 | i | i | i | i | -5.62* | -149.5%* | i | -23.5%* | i | 47.5%* | i
Cc1sc(-c2ccncc2)nc1OC(=O)c1ccc(F)cc1F | i | i | i | i | i | / | / | / | / | / | /
SMILES | TRPC6 act | TRPC4 act | TRPC4 PAM | TRPC4 inh | TRPC6 inhibitor | HEK293 MPD ctr-2 | HEK293 MPD ctr 2-2 | TRPC4 ctr mod | TRPC4/MOR inh 2 | TRPC6 block conf | TRPC6 act conf | others
CC(=O)Nc1ccc(S(=O)(=O)N2CCN(c3ncccn3)CC2)cc1 | i | i | i | i | i | / | / | / | / | / | /
COc1ccccc1Nc1c2ccccc2nc2ccccc12 | i | i | i | i | -6.73* | -182.0%* | i | -35.5%* | 68.5%* | 50.0%* | i
CCSc1nc2[nH]ncc2c(=O)[nH]1 | i | i | i | i | i | / | / | / | / | / | /
COC(=O)Cc1[nH]c(=S)[nH]c1C(=O)OC | i | i | i | i | i | / | / | / | / | / | /
Brc1cc2c(cc1CN1CCc3ccccc3C1)OCO2 | i | i | i | i | -7.26* | / | / | / | / | i | i | TRPC4 sel inh 2=i;TRPC4 spec=i;HEK293 MPD ctr 2-1=i;HEK293 MPD ctr-1=i
CN(C)CCNC(=O)c1ccccc1 | i | i | i | i | i | / | / | / | / | / | /
